Reference: ChEMBL document CHEMBL1134666, “Design, synthesis, and biological evaluation of novel nucleoside and nucleotide analogues as agents against DNA viruses and/or retroviruses” (J Med Chem, 2001)
Each block holds one compound with its values, some of them ahead of it.

How the values were obtained:
[1] = molecular target: T1, Adenosine deaminase (Bos taurus) (UniProt P56658); experiment: Maximum velocity constant of the rate of deamination was determined against adenosine deaminase
T1 sequence (whole entry): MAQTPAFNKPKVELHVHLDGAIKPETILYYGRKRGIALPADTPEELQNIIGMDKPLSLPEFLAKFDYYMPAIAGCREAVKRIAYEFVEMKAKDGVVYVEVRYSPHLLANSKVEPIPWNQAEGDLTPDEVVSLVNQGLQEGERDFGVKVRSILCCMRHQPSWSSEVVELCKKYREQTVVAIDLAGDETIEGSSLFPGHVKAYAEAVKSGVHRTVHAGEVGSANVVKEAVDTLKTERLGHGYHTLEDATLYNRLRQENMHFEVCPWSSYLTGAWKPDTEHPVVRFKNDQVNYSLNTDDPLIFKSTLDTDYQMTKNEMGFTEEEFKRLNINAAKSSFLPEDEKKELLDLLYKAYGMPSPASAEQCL
Summary of the method: (§1)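 Calf mucosal adenosine deaminase in buffer solution. Reaction velocity measured as µmol/min per mg enzyme across substrate concentrations.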

Vero = experiment: Michaelis rate constant is determined by the Lineweaver and Burk method against Vero cell thymidine kinase; format: functional, cell-based; conditions: Chlorocebus sabaeus
[2] = Maximum velocity constant of the rate of phosphorylation was determined against PRPP synthetase
[3] = Michaelis rate constant is determined by the Lineweaver and Burk method against PRPP synthetase
Summary of the method: (§2)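 PRPP synthetase (0.04 unit) in 10.0 mM potassium phosphate pH 8.0 with 5.0 mM MgCl2, 2.5 mM PRPP and substrate. Reaction linear; stopped with MeOH after 4 h. Diphosphate products quantified by anion-exchange HPLC.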

[4] = Maximum velocity constant of the rate of phosphorylation was determined against PRPP synthetase; summary of the method: as §2
[5] = test system: Thymidine kinase (Herpes simplex virus 1); experiment: Maximum velocity constant of the rate of phosphorylation was determined in the presence of HSV thymidine kinase
[6] = molecular target: T1, Adenosine deaminase (Bos taurus); experiment: Maximum velocity constant against adenosine deaminase; summary of the method: as §1
[7] = test system: Thymidine kinase (Herpes simplex virus 1); experiment: Maximum velocity constant of the rate of phosphorylation was determined against HSV thymidine kinase

Structure (SMILES): Nc1ncnc2ncn(COCCO)c12
Relative Vmax [1]: 1.5 | Km (Vero): > 3 µM

Structure (SMILES): Nc1ncnc2ncn(CCOCP(=O)(O)O)c12
Relative Vmax [2]: 0.013

Structure (SMILES): Nc1ncnc2c1ncn2[C@@H]1O[C@H](COP(=O)(O)O)[C@@H](O)[C@H]1O
Km [3]: 240 µM | Relative Vmax [4]: 14

Further lines, with some results ahead:

Relative Vmax [5]: < 3 | Relative Vmax [6]: 1.5
Structure (SMILES): Nc1ncnc2c1ncn2COCCO
Km (Vero): > 3 µM

Relative Vmax [7]: 28
Structure (SMILES): Nc1nc(O)c2c(ncn2COCCO)n1

Relative Vmax [1]: 1
Structure (SMILES): Nc1ncnc2c1ncn2[C@@H]1O[C@H](CO)[C@@H](O)[C@@H]1O
Km (Vero): 2.2 µM
